pKi: −log10 of the molar value.
Target: T1, Thermolysin (Bacillus thermoproteolyticus, UniProt P00800)
T1 sequence (P00800 whole entry): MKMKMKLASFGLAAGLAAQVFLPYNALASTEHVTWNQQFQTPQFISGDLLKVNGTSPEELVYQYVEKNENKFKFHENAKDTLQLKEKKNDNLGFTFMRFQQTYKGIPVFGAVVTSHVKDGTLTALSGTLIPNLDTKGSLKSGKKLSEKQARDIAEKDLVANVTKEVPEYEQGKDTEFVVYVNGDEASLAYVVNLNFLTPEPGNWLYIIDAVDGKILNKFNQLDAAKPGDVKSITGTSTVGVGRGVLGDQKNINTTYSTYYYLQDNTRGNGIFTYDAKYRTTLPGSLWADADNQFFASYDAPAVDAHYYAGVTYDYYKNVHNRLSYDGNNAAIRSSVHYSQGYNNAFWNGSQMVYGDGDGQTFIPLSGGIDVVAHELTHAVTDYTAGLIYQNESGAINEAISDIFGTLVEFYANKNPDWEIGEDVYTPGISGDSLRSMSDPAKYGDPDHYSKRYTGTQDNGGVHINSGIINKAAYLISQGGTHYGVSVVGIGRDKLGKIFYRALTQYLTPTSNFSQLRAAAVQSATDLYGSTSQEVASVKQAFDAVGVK
Experiment: Inhibition of Bacillus thermoproteolyticus TLN using 2-furanacryloyl-Gly-Leu-NH2 substrate by biochemical assay
Summary of the method: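 Read photometrically at 345 nm, 25.0 ± 0.2 °C, in 0.05 M Tris with 0.02 M CaCl2, 2.5 M NaBr, 1.25% DMF, pH 7.3. Final enzyme ~8 nM (stock quantified by A280). Inhibitor spanned 0.5Ki–10Ki. IC50 from υ0/υi vs [I] plots (Ki above 30 nM) or Henderson plots (below). Ki via Cheng-Prusoff (Km 3.9 ± 0.6 mM), averaged over at least three determinations.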

Row | Compound | pKi
1 | CC[C@H](NC(=O)[C@H](CC(C)C)NP(=O)(O)CNC(=O)OCc1ccccc1)C(=O)O | 8.31
2 | CC[C@H](NC(=O)[C@H](C)NP(=O)(O)CNC(=O)OCc1ccccc1)C(=O)O | 5.86
3 | CC(C)C[C@H](NP(=O)(O)CNC(=O)OCc1ccccc1)C(=O)N[C@H](C(=O)O)C(C)C | 8.24
4 | CC(C)C[C@H](NP(=O)(O)CNC(=O)OCc1ccccc1)C(=O)N[C@@H](CC(C)(C)C)C(=O)O | 7.40
5 | CCCCCNC(=O)[C@H](CC(C)C)NP(=O)(O)CNC(=O)OCc1ccccc1 | 7.23
6 | CCCNC(=O)[C@H](C)NP(=O)(O)CNC(=O)OCc1ccccc1 | 4.91
7 | CCC[C@H](NP(=O)(O)CNC(=O)OCc1ccccc1)C(=O)NCCC(C)C | 6.66
8 | CC(C)C[C@H](NP(=O)(O)CNC(=O)OCc1ccccc1)C(=O)NCC(C)(C)C | 7.00
9 | CCCC[C@H](NC(=O)[C@H](CC(C)C)NP(=O)(O)CNC(=O)OCc1ccccc1)C(=O)O | 8.28
10 | CCC(C)CNC(=O)[C@H](CC(C)C)NP(=O)(O)CNC(=O)OCc1ccccc1 (some centres undefined) | 7.59
11 | CC(C)C[C@H](NP(=O)(O)CNC(=O)OCc1ccccc1)C(=O)NCCc1ccccc1 | 6.53
12 | CC(C)C[C@H](NP(=O)(O)CNC(=O)OCc1ccccc1)C(=O)NCCc1cccs1 | 6.72
13 | C[C@H](NP(=O)(O)CNC(=O)OCc1ccccc1)C(=O)N[C@@H](Cc1ccccc1)C(=O)O | 4.51
14 | CC(C)C[C@H](NP(=O)(O)CNC(=O)OCc1ccccc1)C(=O)N[C@@H](Cc1cccs1)C(=O)O | 7.62
15 | CC[C@H](NP(=O)(O)CNC(=O)OCc1ccccc1)C(=O)N[C@@H](CC(C)C)C(=O)O | 6.22
16 | CC(C)CCNC(=O)[C@H](C)NP(=O)(O)CNC(=O)OCc1ccccc1 | 4.71
17 | CCC(C)[C@H](NC(=O)[C@H](CC(C)C)NP(=O)(O)CNC(=O)OCc1ccccc1)C(=O)O (some centres undefined) | 7.92
18 | CCC[C@H](NP(=O)(O)CNC(=O)OCc1ccccc1)C(=O)N[C@@H](CC(C)C)C(=O)O | 7.54

The remaining molecules from weak to strong by pKi, led by results:

Row | pKi | Compound
19 | 3.72 | C[C@H](NP(=O)(O)CNC(=O)OCc1ccccc1)C(=O)NCC(=O)O
20 | 3.73 | CNC(=O)[C@H](C)NP(=O)(O)CNC(=O)OCc1ccccc1
21 | 4.25 | CCNC(=O)[C@H](C)NP(=O)(O)CNC(=O)OCc1ccccc1
22 | 4.34 | C[C@H](NP(=O)(O)CNC(=O)OCc1ccccc1)C(=O)NCCc1ccccc1
23 | 5.14 | C[C@H](NC(=O)[C@H](C)NP(=O)(O)CNC(=O)OCc1ccccc1)C(=O)O
24 | 5.23 | CC(C)C[C@H](NC(=O)[C@H](C)NP(=O)(O)CNC(=O)OCc1ccccc1)C(=O)O
25 | 5.71 | CC[C@H](NP(=O)(O)CNC(=O)OCc1ccccc1)C(=O)NCCC(C)C
26 | 7.16 | CC(C)CCNC(=O)[C@H](CC(C)C)NP(=O)(O)CNC(=O)OCc1ccccc1
27 | 7.17 | CCCCNC(=O)[C@H](CC(C)C)NP(=O)(O)CNC(=O)OCc1ccccc1
28 | 7.22 | CCCNC(=O)[C@H](CC(C)C)NP(=O)(O)CNC(=O)OCc1ccccc1
29 | 7.27 | CC(C)C[C@H](NP(=O)(O)CNC(=O)OCc1ccccc1)C(=O)N[C@@H](Cc1ccccc1)C(=O)O
30 | 7.37 | CC(C)C[C@H](NP(=O)(O)CNC(=O)OCc1ccccc1)C(=O)NCCC(C)(C)C
31 | 7.43 | CC(C)CNC(=O)[C@H](CC(C)C)NP(=O)(O)CNC(=O)OCc1ccccc1
32 | 7.51 | CC(C)C[C@H](NP(=O)(O)CNC(=O)OCc1ccccc1)C(=O)N[C@H](C(=O)O)C(C)(C)C
33 | 8.00 | CC(C)C[C@H](NC(=O)[C@H](CC(C)C)NP(=O)(O)CNC(=O)OCc1ccccc1)C(=O)O
34 | 8.26 | CCC[C@H](NC(=O)[C@H](CC(C)C)NP(=O)(O)CNC(=O)OCc1ccccc1)C(=O)O

Source: ChEMBL document CHEMBL3407486, “Additivity or cooperativity: which model can predict the influence of simultaneous incorporation of two or more functionalities in a ligand molecule?” (Eur J Med Chem, 2015)
